High-throughput results as filed in PubChem.
PP5 primary – blocks human protein phosphatase 5 activity. P53041. purified PP5c, OMFP substrate fluorescence. inhibition, % at 6.7 µM. 320,000 tested, 0.18% active. AID 1987;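 active means inhibition above the campaign's mean inhibition across all tested compounds plus 3 SD, cut at about 9.5% in these data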
PP1 inh – blocks human PP1-alpha phosphatase, a PP5 counter-screen; purified PP1alpha, OMFP fluorescence; inhibition, % at 6.7 µM; 320,000 tested, 0.9% active; AID 2235;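 active means inhibition above the mean inhibition of all tested compounds plus 3 SD, computed separately for each screening campaign, cut at about 15% in these data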
Target sequence (P62136 whole entry, looked up): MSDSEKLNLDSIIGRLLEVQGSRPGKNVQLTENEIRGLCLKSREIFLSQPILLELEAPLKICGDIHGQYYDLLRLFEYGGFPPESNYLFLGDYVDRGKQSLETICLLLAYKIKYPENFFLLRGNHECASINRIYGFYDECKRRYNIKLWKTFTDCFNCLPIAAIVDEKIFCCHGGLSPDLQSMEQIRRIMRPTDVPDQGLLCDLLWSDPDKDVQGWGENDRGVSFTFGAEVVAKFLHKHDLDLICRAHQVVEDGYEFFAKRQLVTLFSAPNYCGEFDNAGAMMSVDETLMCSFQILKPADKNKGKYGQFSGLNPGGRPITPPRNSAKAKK
Fh CTSL1 inh – blocks F. hepatica cathepsin L1 in PFM18AAP counter-screen. recombinant F. hepatica cathepsin L1, Z-Leu-Arg-MCA fluorescence. inhibition, % at 5.96 µM. 300,000 tested, 0.49% active. AID 1906;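 active means inhibition above the mean of all tested compounds plus 3 SD, set per screening campaign, cut at about 17% in these data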
PREPL inhibitor – inhibitors of human prolyl oligopeptidase-like enzyme PREPL. Q4J6C6. recombinant PREPL, fluorescence polarization activity-based probe. inhibition, % at 5.96 µM. 320,000 tested, 0.68% active; in the data active means inhibition above about 43%
UBC13 polyUb – blocks human UBC13 polyubiquitin chain formation. 330,000 tested, 0.47% active. inhibition, % at 20 µM. AID 485273. TR-FRET. P61088; in the data active means inhibition above about 45%, passing the limit was not always enough
UCH37 inh – inhibitors of human deubiquitinating enzyme UCH37; purified proteasome/UCH37, Ub-AMC cleavage fluorescence; inhibition, % (test concentration not listed); 330,000 tested, 0.33% active;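 active means mean inhibition over replicate wells above about 20%, limit read from the data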
Target sequence (Q9Y5K5 whole entry, looked up): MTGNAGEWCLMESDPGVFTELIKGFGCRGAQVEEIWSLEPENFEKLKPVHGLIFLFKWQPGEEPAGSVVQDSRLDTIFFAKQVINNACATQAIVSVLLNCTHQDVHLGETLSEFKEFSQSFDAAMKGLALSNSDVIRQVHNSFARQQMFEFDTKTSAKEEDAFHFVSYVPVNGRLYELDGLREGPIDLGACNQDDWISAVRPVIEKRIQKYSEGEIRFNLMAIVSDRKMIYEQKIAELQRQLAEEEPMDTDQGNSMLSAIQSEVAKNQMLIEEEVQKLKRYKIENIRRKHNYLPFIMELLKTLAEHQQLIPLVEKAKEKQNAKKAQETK
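Material: Human UCH37 enzyme supplied as purified proteasome complex | Schedule: 30 min compound-proteasome preincubation then 25 min substrate reaction, room temperature | Detection: AMC fluorescence from Ub-AMC cleavage, excitation 355 nm, emission 460 nm | Benchmarks: Wells without proteasome as full block, compound-free enzyme plus substrate as uninhibited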
UCH37 reconfirm – confirmation of human UCH37 deubiquitinating enzyme inhibitors | shares compounds with UCH37 inh | 480 tested, 27% active | inhibition, % at 20 µM | Proteasome-bound UCH37, Ub-AMC cleavage fluorescence;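 active means average inhibition over replicates above about 50%, so the earlier screening hit is confirmed, limit read from the data; inactive means the rest, counted as false positives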;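 further: based on cleavage rate fitted by regression over a 30 min kinetic read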
A number is an active result; - = inactive; . = no result shown. In the library only some 2.3% were active in any assay of this set; here they are far more common.

SMILES	PP5 primary	PP1 inh	Fh CTSL1 inh	PREPL inhibitor	UBC13 polyUb	UCH37 inh	UCH37 reconfirm
Cc1cc(C(=O)C[N+]2(C)CCOCC2)c(C)n1-c1ccc(Br)cc1	-	-	-	-	-	44.7	-
COc1cc(OC)c(OC)cc1C=Nn1c(C)nc2ccccc2c1=O	.	.	.	.	.	-	.
C=CCON=C(C)c1ccc(Oc2cnccn2)cc1	.	.	.	.	.	-	.
Cc1c(N=C2C=CC(=O)c3ccccc32)c(=O)n(-c2ccccc2)n1C	.	.	.	.	.	60.8	-
CC(C)c1ccc(NC(=O)C2CC(=O)N=C(N)S2)cc1 (stereo not drawn)	-	-	-	-	-	25.8	55.3
CCOC(=O)N1CCN(CC(=O)Nc2ccc([N+](=O)[O-])cc2C(=O)Nc2ccccc2F)CC1	-	-	-	-	-	-	.
Cn1cccc1CC(=O)NN=Cc1cccs1	.	.	.	.	.	-	.
C[C@@H]1NC(=O)[C@H](CCC(N)=O)NC(=O)c2cc([N+](=O)[O-])cc(I)c2NCC[C@@H](C(N)=O)NC1=O	-	-	-	-	-	50.4	-
Cc1nccn1CC(=O)NN=Cc1ccccc1O	.	.	.	.	.	-	.
COc1ccc(-c2cc(-c3ccccc3O)[nH]n2)cc1	-	-	-	-	-	-	.
COC(=O)c1c(NC(=O)C2C3CCC(C3)C2C(=O)O)sc2c1CCCCC2 (stereo not drawn)	-	-	-	-	-	-	.
CC(=O)N(C1=C(Cl)C(=O)c2ccccc2C1=O)C1CCCCC1	-	-	22.6	-	-	44.1	53.7
COC/C=C/C1=CC2=CC(=O)C(C)(OC(=O)c3cnc4ccccc4n3)C(=O)C2=CN1C1CC1 (stereo not drawn)	-	-	-	-	-	47.3	-
CCc1ccc(OCC(=O)NN=C(C)c2ccc(-n3ccnc3)cc2)cc1	.	.	.	.	.	-	.
Cn1c(Cc2nc3ccccc3n2C)nc2ccccc21	-	-	-	-	-	41.9	-
CC1=C(SCc2ccccc2)C(=O)c2ccccc2C1=O	.	.	.	.	.	32.1	-
CC(C)Oc1ccc(C(=O)NN=Cc2ccc(-c3ccc(S(=O)(=O)Nc4ncccn4)cc3)o2)cc1	.	.	.	.	.	-	.
N#CC(=NNc1ccc([N+](=O)[O-])cc1)C(N)=S	.	.	.	.	.	29.0	-
COc1cc(/C=C(\NC(=O)c2ccccc2)C(=O)Nc2cccc(O)c2)c([N+](=O)[O-])cc1OC	-	-	-	-	-	51.2	-
CC1=Nc2ccccc2/C1=C/c1sc(=S)n(-c2cccc(C(=O)O)c2)c1O	.	.	.	.	.	26.5	56.7
CCc1ccc(NC(=O)COc2ccc(F)cc2C(=O)c2cnn(-c3ccccc3)c2)cc1	-	-	-	-	-	-	.
O=c1c(Cl)c(NN=Cc2ccc(Br)cc2)cnn1-c1ccccc1	.	.	.	.	.	-	.
CCC(=O)NN=C(C)CC(=O)Nc1ccc(F)cc1	.	.	.	.	.	-	.
O=C(O)c1cccc(NS(=O)(=O)c2ccc3c(c2)C(=O)c2ccccc2C3=O)c1	-	-	-	-	-	-	.
COc1ccc(C(=O)c2ccccc2)c2c(O)ccc(C(=O)c3ccccc3)c12	-	-	-	-	-	40.7	-
SMILES	PP5 primary	PP1 inh	Fh CTSL1 inh	PREPL inhibitor	UBC13 polyUb	UCH37 inh	UCH37 reconfirm
COc1ccccc1NC(=O)COc1ccccc1C(=O)c1cnn(-c2ccccc2)c1	-	-	-	-	-	37.0	-
COc1ccc(-c2oc3c(OC)c(OC)c(OC)c(O)c3c(=O)c2OC)cc1OC	-	-	-	-	-	-	.
Cc1ccc(NC2=C(NCCO)C(=O)c3ccccc3C2=O)cc1	-	-	-	-	-	26.2	-
Cc1cccc(N2CCN(C(=O)c3ccc4c(c3)OCCO4)CC2)c1C	-	-	-	-	-	-	.
COC(=O)CCC(=O)OC1(C)C(=O)C2=CN(CCCOC(C)C)C(c3ccc(OC)cc3)=CC2=C(Br)C1=O (stereo not drawn)	-	-	-	-	-	-	.
COc1ccc(NC(=O)c2cncc(Br)c2)c(S(=O)(=O)N2CCOCC2)c1	-	-	-	-	-	35.1	-
CCOc1ccc(S(=O)(=O)NCCC(=O)N2CCCC(C)C2)cc1 (stereo not drawn)	-	-	-	-	-	-	.
Cc1ccc(/C=C/c2ccc(N(C)C)cc2)[n+](C)c1	-	-	-	-	-	27.2	-
Cc1ccc(O)c(C=NNC(=O)c2[nH]ncc2Br)c1	.	.	.	.	.	-	.
Cc1ccc(SC(c2ccccc2)C(Cn2cncn2)C(=O)c2ccccc2)cc1 (stereo not drawn)	-	-	-	-	-	42.3	-
Cc1ccc(-c2nc3cnccn3c2Nc2ccc3c(c2)OCO3)o1	-	-	-	-	-	-	.
O=C(O)CSc1cc(NS(=O)(=O)c2cccc([N+](=O)[O-])c2)c2ccccc2c1O	.	.	.	.	.	30.5	82.7
Cc1ccc2nc(-c3ccncc3)c(Nc3ccccc3)n2c1	-	-	-	-	-	-	.
CC1CC2(CCCCC2)N2C(=O)C(=O)c3cccc1c32 (stereo not drawn)	-	-	-	-	-	-	.
O=C(NN=Cc1ccc2c(c1)OCO2)c1cccnc1	.	.	.	.	.	-	.
COc1ccc2nc(N=Cc3c(C)[nH]n(-c4ccc(C)cc4C)c3=O)sc2c1	.	.	.	.	.	-	.
N#C/C(=C/c1ccc(Sc2nc3ccccc3[nH]2)o1)c1cccc(F)c1	-	-	-	-	-	-	.
COc1cc(NCCCCCCN)c2ncccc2c1OC	.	.	.	.	.	69.2	69.9
Oc1ccc2ccccc2c1C=NC12CN3CCN(CN(C3)C1)C2	-	-	32.5	-	-	73.9	71.7
CC(C)c1ccc(C(CC(=O)O)N2Cc3ccccc3C2=O)cc1 (stereo not drawn)	-	-	-	-	-	61.6	80.5
[O-][n+]1cccc2c(Br)cc(Br)c(O)c21	-	-	-	-	-	45.3	-
CCCCCCCCCCCCCCCC[n+]1ccc(C=NO)cc1	.	.	.	.	.	53.0	57.0
CN1CCC[C@@H]1CCNC(=O)c1cccc2c1C(=O)c1ccc(N3CCCC3)cc1S2(=O)=O	.	.	.	-	-	52.2	-
O=C(NN=c1c(=O)c2ccccc2c1=O)c1ccccc1	-	-	61.1	-	-	79.3	76.6
C[C@H](NC(=O)c1ccccc1Cl)C(=O)OC(C(=O)Nc1cc(C(F)(F)F)ccc1Cl)c1ccccc1 (stereo partly drawn)	-	-	-	-	-	-	.
Cc1ccccc1OCC(=O)NN=Cc1ccc(N2CCOCC2)o1	.	.	.	.	.	-	.
COc1cc(-c2c(C#N)c(N)nc3c2CCCC3)ccc1O	-	-	-	-	-	-	.
COc1cc([N+](=O)[O-])cc(C=NNC(=O)c2ccc(NC(=O)c3ccc(C)cc3)cc2)c1O	.	.	.	.	.	-	.
CC(=O)Nc1ccc(S(=O)(=O)/N=C2\C(=O)c3ccccc3C([O-])=C2n2cc[n+](-c3ccccn3)c2)cc1	-	-	31.4	-	-	56.5	58.3
CC(C)NC(=O)/C(C#N)=C/c1ccc(N(C)C)o1	-	-	-	-	-	32.4	-
